pIC50, pKi: −log10 of the molar value.

The values below come from ChEMBL document CHEMBL1144922 (J Med Chem, 2003).

The subject of assay [1] is MT2. Briefly: Anti-HIV activity based on inhibition of HIV-1 induced cytopathogenicity in MT-2 cells. It counts as functional, cell-based. The following applies: Homo sapiens. Summed up:
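IC50 from inhibition of HIV-induced cytopathic effect in MT-2 cells. Values with SD are means of at least three independent experiments; values without SD come from a single experiment.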

The test system of assay [2] is Human immunodeficiency virus 1. As to the kind of experiment: Anti-HIV activity against multidrug resistant HIV JSL strain by inhibition of HIV p24 antigen expression in peripheral blood mononuclear cells(PBMC). It is filed as functional, organism-based. The procedure, abridged:
(§1)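 Read-out was HIV p24 antigen expression in peripheral blood mononuclear cells infected with multidrug-resistant HIV-1. Values with standard deviation are means of at least three experiments, and values without one come from a single experiment. Wild-type strain HIV104pre was the reference. Protease amino acid substitutions of each strain were characterised.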

The subject of assay [3] is Human immunodeficiency virus 1. As to the kind of experiment: Anti-HIV activity against multidrug resistant HIV MM strain by inhibition of HIV p24 antigen expression in peripheral blood mononuclear cells(PBMC). It is filed as functional, organism-based. The procedure, abridged: as §1
Assay [4] concerns Human immunodeficiency virus 1. Briefly: Anti-HIV activity against multidrug resistant HIV TM strain by inhibition of HIV p24 antigen expression in peripheral blood mononuclear cells(PBMC). It is filed as functional, organism-based. Summed up:
as §1

Assay [5] concerns MT2. As to the kind of experiment: Cytotoxicity based on reduction of the viability of mock-infected MT-2 cells. It is filed as functional. The following applies: Homo sapiens. Summed up: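 CC50 taken as the concentration reducing the viability of mock-infected (uninfected) MT-2 cells. Values with SD are means of at least three independent experiments; values without SD come from a single experiment.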

In assay [6] the test system is Human immunodeficiency virus. Briefly: Inhibitory activity against wild type strain,HIV104pre. It is filed as functional, organism-based. The conditions noted are these: Human immunodeficiency virus 1. Summed up:
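Activity against the wild-type strain HIV104pre was read as inhibition of HIV p24 antigen expression in peripheral blood mononuclear cells (PBMC).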

In assay [7] the target is Human immunodeficiency virus type 1 protease (Human immunodeficiency virus 1, UniProt Q72874). Briefly: Inhibitory activity against HIV-1 protease. Summed up:
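Ki against HIV-1 protease. Enzyme reaction rate was obtained by SELDI-MS quantitation of the remaining parent peptide substrate.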

Assay [8] in a line: Selectivity index was determined as ratio of reduction of the viability of mock-infected MT-2 cells/inhibition of HIV-1 induced cytopathogenicity in MT-2 cells. It is filed as functional, MT2.

Turning to `CC(C)CN(C[C@H](O)[C@@H](/C=C/[C@@H](C[S+]([O-])c1ccc2ccccc2c1)NS(C)(=O)=O)Cc1ccccc1)S(=O)(=O)c1ccc(N)cc1` (some centres not stated), in the assay on MT2 [1], the pIC50 is less than 6.00.

In turn, `CC(C)(C)NC(=O)[C@@H]1C[C@@H]2CCCC[C@@H]2CN1CC(O)[C@@H](/C=C/[C@@H](CS(=O)(=O)c1ccc2ccccc2c1)NS(C)(=O)=O)Cc1ccccc1` (some centres not stated) gave a negative logarithm of the IC50 (pIC50) in the assay on MT2 [1] of less than 6.00.

In the case of `CC(C)CN(C[C@@H](O)[C@H](Cc1ccccc1)NC(=O)O[C@H]1CCOC1)S(=O)(=O)c1ccc(N)cc1`, the negative logarithm of the IC50 (pIC50) is 6.10 in assay [2]; 7.44 with MT2 [1]; 6.28 in assay [3]; 6.32 in assay [4]; 7.70 in assay [6]. Moreover, the CC50 in the assay with MT2 [5] was greater than 100 µM.

For the compound `CC(C)(C)NC(=O)[C@@H]1C[C@@H]2CCCC[C@@H]2CN1C[C@@H](O)[C@H](Cc1ccccc1)NC(=O)[C@H](CC(N)=O)NC(=O)c1ccc2ccccc2n1`, the values for the pIC50 (in the assay with MT2 [1]; in assay [6]) were 7.77 and 7.72, respectively. In the assay with MT2 [5], this compound yielded a CC50 of 11 µM.

As for `CC(C)CN(C[C@@H](O)[C@@H](/C=C/[C@@H](C[S+]([O-])c1ccc2ccccc2c1)NS(C)(=O)=O)Cc1ccccc1)S(=O)(=O)c1ccc(N)cc1` (some centres not stated), the negative-log IC50 (pIC50) was 6.47 in assay [2]; 6.80 with MT2 [1]; 6.28 in assay [3]; less than 6.00 in assay [4]; 6.74 in assay [6]. The pKi in assay [7] was 9.42. The compound also returned a cytotoxic concentration (CC50) in the assay on MT2 [5] of 8 µM. In addition, the SI in assay [8] was found to be 58.

Consider `CC(C)(C)NC(=O)[C@@H]1C[C@@H]2CCCC[C@@H]2CN1C[C@@H](O)[C@H](Cc1ccccc1)NC(=O)[C@@H](C[S+]([O-])c1ccc2ccccc2c1)NS(C)(=O)=O` (some centres not stated), for which the negative-log IC50 (pIC50) in assay [2] was 6.66; with MT2 [1] it was 8.02; in assay [3], 7.49; in assay [4], 7.47; in assay [6] it was 7.82. Moreover, the negative logarithm of the Ki (pKi) in assay [7] was 9.92. The half-maximal cytotoxic concentration (CC50) in the assay on MT2 [5] was found to be 3.9 µM. Moreover, the SI in assay [8] came to 410.

Regarding `CC(C)(C)NC(=O)[C@@H]1C[C@@H]2CCCC[C@@H]2CN1CC(O)[C@@H](/C=C/[C@@H](C[S+]([O-])c1ccc2ccccc2c1)NS(C)(=O)=O)Cc1ccccc1` (some centres not stated), in the assay with MT2 [1], the negative-log IC50 (pIC50) was less than 6.00.

As for `CC(C)CN(C[C@@H](O)[C@H](Cc1ccccc1)NC(=O)[C@@H](C[S+]([O-])c1ccc2ccccc2c1)NS(C)(=O)=O)S(=O)(=O)c1ccc(N)cc1` (some centres not stated), the negative-log IC50 (pIC50) in assay [2] was 7.60; in the assay on MT2 [1] it was 7.18; in assay [3] it was 7.44; in assay [4], 7.37; in assay [6], 7.51. Besides, the pKi in assay [7] was 10.00. In the assay on MT2 [5], this compound gave a cytotoxic concentration (CC50) of 33 µM. The SI in assay [8] came to 500.

As to `Cc1cn([C@H]2C[C@H](N=[N+]=[N-])[C@@H](CO)O2)c(=O)[nH]c1=O` [ZIDOVUDINE], the negative-log IC50 (pIC50) in assay [2] was 7.19; in the assay on MT2 [1], 7.57; in assay [3], 7.43; in assay [4], 7.37; in assay [6], 8.60. For the same compound, in the assay with MT2 [5], the half-maximal cytotoxic concentration (CC50) is greater than 100 µM.

In general, pIC50 refers to the negative decadic logarithm of the IC50, by convention in mol/L. By CC50 is commonly meant the concentration that lowers cell viability or growth by half. Low readings indicate greater toxicity to the cells, high ones lower toxicity to the cells. As a reminder, the pKi is −log10 of the Ki, conventionally taken in molar units. Read a low pKi as a large Ki.
